eIF4H inh – human eIF4H binding inhibitors, primary screen, translation initiation inhibitor project, biochemical, uHTS, fluorescence polarization; eIF4H fluorescence polarization binding assay; inhibition, % at 35 µM; actives 0.94% (n = 290,000); AID 2012, 2009;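 also: calls also rest on retests at 20 µM and on dose response follow-up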
core dimer inh – inhibitors of HCV core protein dimerization, primary screen, biochemical, TR-FRET, high-throughput; TR-FRET GST/Flag-core106 dimerization, 1536-well; inhibition, % at 5 µM; actives 0.33% (n = 300,000); AID 1899, 2009;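 active = inhibition above the mean of all tested compounds plus 3 SD, set per screening campaign, cut at about 45% in these data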
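Assay system: Tagged HCV core106 pair (GST and Flag) | Buffer or medium: KF-containing HEPES buffer, pH 7.45, DTT, CHAPS, BSA | Also added: Eu donor and XL665 acceptor anti-tag antibodies | Dosing: One concentration, 5 µM, in 0.5% DMSO | Timing: 4 h at 22.5 °C | Technique: TR-FRET 671 and 617 nm emission | Repeats: Singlicate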
PABP1 MLLE inh – inhibitors of PABP1 MLLE–PAM2 peptide binding, primary screen, biochemical, fluorescence polarization, FITC-PAM2, GST-MLLE | inhibition, % at 20 µM | actives 0.36% (n = 360,000) | Polyadenylate-binding protein 1 (Homo sapiens), P11940 | AID 588489, 2011; in the data active = inhibition above about 35%, passing the limit was not always enough;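 also: plate controls were DMSO wells with GST-MLLE for no effect and wells lacking GST-MLLE protein for full effect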
HCV NS3 hel inh – inhibitors of HCV NS3 helicase, primary screen, biochemical, Cy5 molecular beacon fluorescence. Hepatitis C virus NS3 helicase. NS3 helicase DNA unwinding. inhibition, % at 10.9 µM. actives 0.56% (n = 290,000);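 active = inhibition above the mean of all tested compounds plus 3 SD, set per campaign, cut at about 35% in these data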;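 also: 0% = DMSO wells and 100% = thioflavine S control wells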
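Test system: hepatitis C virus NS3 helicase domain fragment enzyme. Also added: annealed dual-labelled DNA beacon duplex, ATP-started. Timing: 60 min unwinding reaction at 25 °C after ATP addition. Technique: Cy5 fluorescence. Measure: % inhibition of unwinding.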
PABP FP inh – PABP poly(A) RNA binding inhibitors, primary screen, biochemical, fluorescence polarization, uHTS; actives 1% (n = 290,000); Polyadenylate-binding protein 1 (Homo sapiens), P11940; inhibition, % at 35 µM;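 also: calls also rest on retests at 20 µM and on dose response follow-up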
DNA FID counter – compounds displacing fluorescent DNA intercalator, primary screen, artefact control for HCV NS3 helicase inhibitor project, biochemical, FID fluorescence | DNA fluorescent intercalator displacement | inhibition, % at 7.9 µM | actives 0.17% (n = 290,000) | AID 1845, 2009; in the data active = inhibition above about 37%;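 also: 0% = vehicle and 100% = reference compound; higher means more ethidium bromide displaced from hairpin DNA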
Starred values were filed as active, the others as inactive. Most compounds without a hit are left out; they make up all but 2% or so of the library. Unless noted, no rule for the calls is given here.

Results for CCOC(=O)COc1ccc2c(C#N)c3ccccn3c2c1 ?
eIF4H inh: 83.1; PABP1 MLLE inh: 43.3*; HCV NS3 hel inh: -9.8; PABP FP inh: -1.0; DNA FID counter: 7.2

How did Cc1cc(/C=c2/sc3nc4ccccc4n3c2=O)c(C)n1-c1ccccn1 do in these assays?
eIF4H inh: 21.7; core dimer inh: 2.6; PABP1 MLLE inh: -39.1; HCV NS3 hel inh: 2.6; PABP FP inh: 20.7; DNA FID counter: -17.3

Results for O=C1NC2=C(C(=O)CCC2)C(c2ccccc2[N+](=O)[O-])N1 (stereo unspecified) ?
eIF4H inh: 107.3*; core dimer inh: 3.9; PABP1 MLLE inh: 41.4*; HCV NS3 hel inh: 5.3; PABP FP inh: 98.0*; DNA FID counter: -3.9

Results for CCCOc1ccc(C(=O)Nc2ccc(S(=O)(=O)Nc3onc(C)c3C)cc2)cc1 ?
eIF4H inh: 2.4; core dimer inh: 1.2; PABP1 MLLE inh: 0.6; HCV NS3 hel inh: 7.5; PABP FP inh: -6.9; DNA FID counter: -32.1

Results for CC(C)CNc1nc(=S)nc(N(C)C)[nH]1 ?
eIF4H inh: -12.4; core dimer inh: -3.1; PABP1 MLLE inh: 43.1*; HCV NS3 hel inh: 5.3; PABP FP inh: -3.1; DNA FID counter: -6.4

What do the screens show for `COc1ccc(CC(N)c2csc(Nc3nncc4ccccc34)n2)cc1` (stereo unspecified)?
PABP1 MLLE inh: -18.9

Results for O=[N+]([O-])c1ccc2nc(N3CCCC3)sc2c1 ?
eIF4H inh: 34.5; core dimer inh: -7.7; PABP1 MLLE inh: -86.8; HCV NS3 hel inh: 0.6; PABP FP inh: 50.3*; DNA FID counter: -0.4

What do the screens show for `O=C(Nc1ccc2c(c1)nc1n2CCN(C2CCCCC2)C1)NC1CCCCC1`?
eIF4H inh: 1.0; core dimer inh: 5.0; HCV NS3 hel inh: -29.8; PABP FP inh: -11.5; DNA FID counter: -12.1

What do the screens show for `O=c1c2ccc([N+](=O)[O-])c3cccc(c32)c2nc3ccccc3n12`?
eIF4H inh: 12.6; core dimer inh: -3.2; HCV NS3 hel inh: 13.2; PABP FP inh: 10.6; DNA FID counter: -4.0

How did N#Cc1c(-c2ccco2)cc(-c2ccccn2)nc1N do in these assays?
eIF4H inh: 70.5*; core dimer inh: 73.2*; PABP1 MLLE inh: -26.2; HCV NS3 hel inh: 14.8; PABP FP inh: 62.7*; DNA FID counter: -13.1

What do the screens show for `C=CCOC(=O)c1cc(-c2ccc(/C=C3\C(=O)NC(=O)C(C#N)=C3C)o2)ccc1Cl`?
eIF4H inh: 70.8*; PABP1 MLLE inh: -12.6; HCV NS3 hel inh: 10.0; PABP FP inh: 51.1*; DNA FID counter: -16.8

How did Cc1ccc(N2C(=O)C3C(C2=O)C(C(=O)c2ccc(Cl)cc2)N2CCCC32)cc1 (stereo unspecified) do in these assays?
eIF4H inh: 90.9; core dimer inh: 61.8*; PABP1 MLLE inh: -1.4; HCV NS3 hel inh: 21.0; PABP FP inh: 105.9; DNA FID counter: -21.5

How did Cc1ccc(NC(=O)CSCC(=O)OC(C)C(=O)Nc2ccccc2C)cc1 (stereo unspecified) do in these assays?
PABP1 MLLE inh: -5.6

What do the screens show for `COc1ccc(-c2nnc(CSc3ncnc4sc5c(c34)CCC5)o2)cc1OC`?
eIF4H inh: 53.2*; PABP1 MLLE inh: 5.5; PABP FP inh: 6.7*

How did CC(=O)Nc1ccc(NC(=O)CCC(=O)OCC(=O)c2ccc(F)cc2)cc1 do in these assays?
eIF4H inh: -9.7; core dimer inh: 5.0; PABP1 MLLE inh: 6.2; HCV NS3 hel inh: 3.9; PABP FP inh: -1.4; DNA FID counter: -2.0

What do the screens show for `CCNC(=O)C1CCCN(Cc2ccc(C)c3ccccc23)CC1` (stereo unspecified)?
PABP1 MLLE inh: 5.0

How did Cc1cc(N2CCCC2)ccc1NC(=O)COc1cccc(C(F)(F)F)c1 do in these assays?
eIF4H inh: 42.0; core dimer inh: -0.9; PABP1 MLLE inh: -10.5; HCV NS3 hel inh: -91.4; PABP FP inh: -5.1; DNA FID counter: -11.7

Results for CCOC(=O)C1=C(O)/C(=C\c2cccs2)N=C1C ?
eIF4H inh: -6.8; core dimer inh: -16.5; PABP1 MLLE inh: -6.8; HCV NS3 hel inh: 3.5; PABP FP inh: 3.3; DNA FID counter: -2.4

What do the screens show for `COc1ccc(OC)c(Nc2nc(NCCO)c3ccccc3n2)c1`?
eIF4H inh: -3.2; core dimer inh: -13.2; PABP1 MLLE inh: -9.9; HCV NS3 hel inh: -10.0; PABP FP inh: -9.6; DNA FID counter: 37.7*

Results for O=C(COC(=O)c1cccs1)NCc1ccco1 ?
eIF4H inh: 27.7; core dimer inh: 5.7; PABP1 MLLE inh: -9.8; PABP FP inh: 34.7

How did COc1cc2[nH]c(=S)n(Cc3ccco3)c(=O)c2cc1OC do in these assays?
eIF4H inh: 52.3*; core dimer inh: 5.7; PABP1 MLLE inh: -24.4; HCV NS3 hel inh: -6.5; PABP FP inh: 22.9*; DNA FID counter: -2.8

What do the screens show for `CC(=O)C1CCC2C3CCC4=CC(=O)CCC4(C)C3(F)C(O)CC12C` (stereo unspecified)?
PABP1 MLLE inh: 6.8

What do the screens show for `CC(=O)NC(c1cccc(F)c1)c1nc(-c2cccc(C(F)(F)F)c2)cs1` (stereo unspecified)?
PABP1 MLLE inh: 1.4

Results for C#CCOCCOCCOCCNc1nc(N2CCN(C(=O)[C@H](Cc3cc4ccccc4[nH]3)n3cc([C@@H](N)C(C)CC)nn3)CC2)nc(N2CCN(C(=O)[C@H](CCCCN)n3cc([C@@H](N)CC(C)C)nn3)CC2)n1 (stereo partly specified) ?
eIF4H inh: 28.2; core dimer inh: -34.6; HCV NS3 hel inh: -60.2; PABP FP inh: 7.9; DNA FID counter: 44.5*

Results for CCNC(=S)NS(=O)(=O)c1ccc(C)cc1 ?
eIF4H inh: 0.3; core dimer inh: -3.9; PABP1 MLLE inh: 41.1*; HCV NS3 hel inh: 0.5; PABP FP inh: -6.5; DNA FID counter: 1.3

Results for CC(C)(C)NC(=O)Cn1nnc(-c2cccs2)n1 ?
eIF4H inh: 65.4*; core dimer inh: -5.6; PABP1 MLLE inh: 12.1; HCV NS3 hel inh: -2.0; PABP FP inh: active; DNA FID counter: 0.5

Results for COc1cccc(-n2c(SCC(N)=O)nc3ccccc3c2=O)c1 ?
eIF4H inh: 58.2*; core dimer inh: -0.3; PABP1 MLLE inh: -70.0; HCV NS3 hel inh: 0.9; PABP FP inh: 4.8; DNA FID counter: -15.1

What do the screens show for `COc1ccc(S(=O)(=O)N(C)C[C@@H]2OCCCC[C@@H](C)Oc3ccc(NS(=O)(=O)c4cccs4)cc3C(=O)N([C@H](C)CO)C[C@@H]2C)cc1`?
PABP1 MLLE inh: -23.5
